The M2OR odorant receptor database
Residue numbers refer to the chain shown, from its start.

How the values were obtained:
Conditions in all cases: stereoisomer not certain
[1] = target: T1, UniProt L7MU75
T1 sequence (whole entry): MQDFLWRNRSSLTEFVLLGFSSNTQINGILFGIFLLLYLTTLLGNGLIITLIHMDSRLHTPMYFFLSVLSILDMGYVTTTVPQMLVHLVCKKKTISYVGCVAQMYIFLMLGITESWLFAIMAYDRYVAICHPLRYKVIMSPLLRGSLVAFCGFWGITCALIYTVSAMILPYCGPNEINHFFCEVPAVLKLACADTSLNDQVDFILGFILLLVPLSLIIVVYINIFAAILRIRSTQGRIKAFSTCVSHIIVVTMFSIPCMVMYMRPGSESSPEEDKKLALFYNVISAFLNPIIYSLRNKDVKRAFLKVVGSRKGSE
How it was run: (§1)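 Values were gathered from published papers (main text and supplementary material), with extra details requested from the original authors when needed, and checked for typos and inconsistencies. Each receptor–molecule pair is called responsive (active) if the original authors judged the measured signal statistically different from baseline, and non-responsive (inactive) otherwise. Assay methods varied by source, often transient mammalian cell-line luciferase assays. Recorded details include cell line, G-protein, co-transfected protein and tags.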

[2] = target: T2, UniProt L7N0P5
T2 sequence (whole entry): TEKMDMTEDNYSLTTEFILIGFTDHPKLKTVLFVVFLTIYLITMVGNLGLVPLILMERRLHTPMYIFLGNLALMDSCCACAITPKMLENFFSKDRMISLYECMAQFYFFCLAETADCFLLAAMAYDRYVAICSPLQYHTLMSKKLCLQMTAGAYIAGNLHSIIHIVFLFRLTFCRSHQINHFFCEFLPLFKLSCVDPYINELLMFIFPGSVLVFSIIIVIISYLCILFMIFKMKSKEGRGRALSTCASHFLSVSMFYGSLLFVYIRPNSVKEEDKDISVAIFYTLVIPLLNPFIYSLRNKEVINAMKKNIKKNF
How it was run: as §1

[3] = target: T3, UniProt L7N210
T3 sequence (whole entry): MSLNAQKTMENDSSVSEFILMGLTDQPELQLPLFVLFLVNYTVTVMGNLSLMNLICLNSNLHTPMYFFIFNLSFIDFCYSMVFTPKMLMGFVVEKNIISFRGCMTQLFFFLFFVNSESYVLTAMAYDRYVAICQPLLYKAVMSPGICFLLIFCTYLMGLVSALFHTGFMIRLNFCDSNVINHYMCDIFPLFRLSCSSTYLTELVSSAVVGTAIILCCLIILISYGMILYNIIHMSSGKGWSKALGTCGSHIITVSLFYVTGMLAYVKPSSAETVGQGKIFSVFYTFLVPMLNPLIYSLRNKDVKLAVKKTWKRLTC
How it was run: as §1

[4] = target: T4, UniProt Q3KPB0
T4 sequence (whole entry): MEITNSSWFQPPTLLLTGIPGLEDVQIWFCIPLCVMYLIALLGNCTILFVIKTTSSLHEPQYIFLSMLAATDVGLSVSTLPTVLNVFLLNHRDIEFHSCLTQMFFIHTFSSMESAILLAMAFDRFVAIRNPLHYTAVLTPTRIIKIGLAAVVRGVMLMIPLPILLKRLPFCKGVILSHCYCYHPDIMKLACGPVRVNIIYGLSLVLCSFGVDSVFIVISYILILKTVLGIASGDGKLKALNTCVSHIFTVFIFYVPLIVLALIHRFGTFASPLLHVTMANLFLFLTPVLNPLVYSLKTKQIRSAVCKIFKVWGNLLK
How it was run: as §1

[5] = target: T5, UniProt Q3U0P3
T5 sequence (whole entry): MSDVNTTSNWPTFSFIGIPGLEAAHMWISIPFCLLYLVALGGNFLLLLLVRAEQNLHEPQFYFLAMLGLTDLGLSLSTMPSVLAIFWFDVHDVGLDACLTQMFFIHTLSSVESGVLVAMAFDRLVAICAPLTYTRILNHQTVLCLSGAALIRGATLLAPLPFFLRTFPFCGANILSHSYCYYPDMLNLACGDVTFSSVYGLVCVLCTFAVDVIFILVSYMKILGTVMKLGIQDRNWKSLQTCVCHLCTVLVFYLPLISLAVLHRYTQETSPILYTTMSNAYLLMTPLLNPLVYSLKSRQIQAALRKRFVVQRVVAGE
How it was run: as §1

[6] = target: T6, UniProt Q7TQU8
T6 sequence (whole entry): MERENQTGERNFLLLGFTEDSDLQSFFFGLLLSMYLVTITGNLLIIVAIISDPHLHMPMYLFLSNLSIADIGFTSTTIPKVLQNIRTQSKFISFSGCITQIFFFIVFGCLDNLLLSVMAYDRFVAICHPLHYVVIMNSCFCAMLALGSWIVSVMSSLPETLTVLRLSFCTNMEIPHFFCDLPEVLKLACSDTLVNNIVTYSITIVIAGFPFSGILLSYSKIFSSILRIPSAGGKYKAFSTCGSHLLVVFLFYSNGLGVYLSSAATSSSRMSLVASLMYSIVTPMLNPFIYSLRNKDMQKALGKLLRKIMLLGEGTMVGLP
How it was run: as §1

[7] = target: T7, UniProt Q7TQV4
T7 sequence (whole entry): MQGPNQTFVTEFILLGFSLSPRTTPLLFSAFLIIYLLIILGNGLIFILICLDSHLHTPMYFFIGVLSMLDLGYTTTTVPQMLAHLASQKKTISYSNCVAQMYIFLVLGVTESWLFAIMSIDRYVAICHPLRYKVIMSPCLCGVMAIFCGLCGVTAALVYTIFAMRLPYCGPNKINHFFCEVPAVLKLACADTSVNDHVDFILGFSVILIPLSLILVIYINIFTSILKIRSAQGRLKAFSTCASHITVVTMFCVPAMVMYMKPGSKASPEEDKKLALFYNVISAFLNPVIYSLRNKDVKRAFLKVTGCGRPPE
How it was run: as §1

[8] = target: T8, UniProt Q7TR71
T8 sequence (whole entry): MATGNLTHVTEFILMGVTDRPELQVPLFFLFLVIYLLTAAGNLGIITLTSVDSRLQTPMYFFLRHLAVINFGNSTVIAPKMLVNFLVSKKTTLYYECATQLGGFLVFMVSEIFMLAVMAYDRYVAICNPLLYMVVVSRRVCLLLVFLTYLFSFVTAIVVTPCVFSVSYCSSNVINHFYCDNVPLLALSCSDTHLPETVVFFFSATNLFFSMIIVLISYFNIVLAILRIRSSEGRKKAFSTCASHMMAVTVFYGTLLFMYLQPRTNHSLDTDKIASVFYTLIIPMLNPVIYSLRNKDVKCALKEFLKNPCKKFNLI
How it was run: as §1

[9] = target: T9, UniProt Q7TR79
T9 sequence (whole entry): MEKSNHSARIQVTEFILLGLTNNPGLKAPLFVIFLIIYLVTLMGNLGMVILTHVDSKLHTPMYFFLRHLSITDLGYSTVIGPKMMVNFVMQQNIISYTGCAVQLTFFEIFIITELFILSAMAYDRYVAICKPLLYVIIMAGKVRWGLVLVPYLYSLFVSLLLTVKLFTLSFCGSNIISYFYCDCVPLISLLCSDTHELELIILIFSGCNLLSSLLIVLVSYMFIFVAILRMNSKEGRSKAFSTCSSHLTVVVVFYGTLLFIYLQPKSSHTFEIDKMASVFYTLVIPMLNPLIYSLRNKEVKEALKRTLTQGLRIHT
How it was run: as §1

[10] = target: T10, UniProt Q7TRA3
T10 sequence (whole entry): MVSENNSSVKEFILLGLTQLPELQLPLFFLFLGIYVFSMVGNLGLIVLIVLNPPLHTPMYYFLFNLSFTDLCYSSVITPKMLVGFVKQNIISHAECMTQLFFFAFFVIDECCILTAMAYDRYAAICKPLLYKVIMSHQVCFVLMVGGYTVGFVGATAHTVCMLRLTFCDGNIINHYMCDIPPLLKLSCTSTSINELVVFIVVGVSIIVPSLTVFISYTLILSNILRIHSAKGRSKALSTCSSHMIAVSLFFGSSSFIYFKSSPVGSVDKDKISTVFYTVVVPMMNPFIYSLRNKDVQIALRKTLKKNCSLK
How it was run: as §1

[11] = target: T11, UniProt Q7TRE4
T11 sequence (whole entry): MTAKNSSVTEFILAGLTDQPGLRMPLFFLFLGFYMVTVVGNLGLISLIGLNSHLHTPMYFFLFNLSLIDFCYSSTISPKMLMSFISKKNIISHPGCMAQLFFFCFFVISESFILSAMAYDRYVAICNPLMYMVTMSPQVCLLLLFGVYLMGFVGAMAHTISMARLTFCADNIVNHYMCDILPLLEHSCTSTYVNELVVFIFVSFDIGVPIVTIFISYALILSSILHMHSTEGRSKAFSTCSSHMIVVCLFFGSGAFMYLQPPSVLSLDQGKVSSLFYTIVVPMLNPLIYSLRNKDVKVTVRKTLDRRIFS
How it was run: as §1

[12] = target: T12, UniProt Q7TRA1
T12 sequence (whole entry): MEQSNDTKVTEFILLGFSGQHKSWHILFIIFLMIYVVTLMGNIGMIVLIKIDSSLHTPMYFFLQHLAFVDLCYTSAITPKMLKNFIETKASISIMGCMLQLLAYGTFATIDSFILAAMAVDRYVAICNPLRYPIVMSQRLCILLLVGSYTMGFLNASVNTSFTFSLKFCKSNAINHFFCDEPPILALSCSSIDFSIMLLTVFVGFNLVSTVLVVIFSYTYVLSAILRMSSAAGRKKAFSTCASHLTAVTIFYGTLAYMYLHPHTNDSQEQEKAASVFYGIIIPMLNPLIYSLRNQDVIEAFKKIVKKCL
How it was run: as §1

[13] = target: T13, UniProt Q7TRA2
T13 sequence (whole entry): T12 sequence (whole entry) with S18A, I86T, I94F, M95I, S112C, V208L, T219I, V221I, V305A
How it was run: as §1

[14] = target: T14, UniProt Q7TRM0
T14 sequence (whole entry): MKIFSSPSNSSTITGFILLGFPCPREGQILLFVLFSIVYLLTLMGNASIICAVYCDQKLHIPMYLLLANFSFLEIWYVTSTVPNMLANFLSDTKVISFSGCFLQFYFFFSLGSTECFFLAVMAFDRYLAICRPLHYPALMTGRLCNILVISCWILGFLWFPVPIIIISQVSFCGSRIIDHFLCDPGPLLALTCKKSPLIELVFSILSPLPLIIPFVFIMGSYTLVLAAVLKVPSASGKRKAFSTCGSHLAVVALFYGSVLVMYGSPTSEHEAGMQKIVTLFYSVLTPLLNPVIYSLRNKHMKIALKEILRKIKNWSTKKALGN
How it was run: as §1

[15] = target: T15, UniProt Q7TRN9
T15 sequence (whole entry): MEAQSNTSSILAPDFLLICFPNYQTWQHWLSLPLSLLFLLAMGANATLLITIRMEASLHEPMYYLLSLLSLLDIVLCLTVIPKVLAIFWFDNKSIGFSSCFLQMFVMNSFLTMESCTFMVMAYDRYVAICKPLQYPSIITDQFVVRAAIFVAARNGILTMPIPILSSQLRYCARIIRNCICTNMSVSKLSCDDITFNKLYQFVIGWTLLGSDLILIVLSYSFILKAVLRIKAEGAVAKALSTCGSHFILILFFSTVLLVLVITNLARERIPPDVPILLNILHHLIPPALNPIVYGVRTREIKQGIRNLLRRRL
How it was run: as §1

Measured: odorant receptor agonist call

Cc1nccnc1C
inactive: [1]
active: [2]

OCc1ccccc1
inactive: [1]

CCC(=O)O
not listed: [2] | [12] | [13] | [14] | [15]
inactive: all other assays above

CC1=CCC2CC1C2(C)C (centres undefined)
inactive: [1]

CCCCCC=O
not listed: [2] | [12] | [13] | [14] | [15]
inactive: all other assays above

CCCCOC(=O)CCC
inactive: [1]

CCOc1ccccc1
inactive: [1]

CCC=O
inactive: [1]

CCc1nccnc1CC
inactive: [1] | [3] | [4] | [5] | [6] | [9]
active: [2]

CC(O)c1ccccc1 (centres undefined)
inactive: [1]

CCCOC(=O)CCC
inactive: [1]

CCCCCCCCC(=O)O
active: [12] | [13] | [15]
not listed: [2]
inactive: all other assays above

CCC(=O)OC(C)(C)C
inactive: [1]

CCCCOC=O
not listed: [2] | [12] | [13] | [14] | [15]
inactive: all other assays above

CCCCC(=O)CC
not listed: [2] | [12] | [13] | [14] | [15]
inactive: all other assays above

CC(C)CN
inactive: [1]

C=CCCCCCC
inactive: [1]

O=C(Cl)CCCCCCCC(=O)Cl
inactive: [1]

CCCC(=O)OC
inactive: [1]

CC(C)=CC1CC(C)CCO1 (centres undefined)
inactive: [1]

CCC(C)c1nccnc1OC (centres undefined)
inactive: [1] | [3] | [4] | [5] | [6] | [9]
active: [2]

C=CCOC(=O)CCCCCC
not listed: [2] | [12] | [13] | [14] | [15]
inactive: all other assays above

CCCCOC
inactive: [1]
